Source: PMC4203516 (Autophagy, 2014)
Where “and” joins values, the source holds several entries; their conditions need not be identical. Equal values may be shown once. Entries after “also recorded” stand apart in the source; their conditions may differ.

Columns and labels:
[1] = Phase I dose escalation: adverse events and dose-limiting toxicities; format: in vivo, human
Method in brief: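 Open-label, single-institution 3 + 3 escalation. IV temsirolimus 25 mg weekly was infused over 30 min after IV diphenhydramine 25–50 mg premedication. A 1-wk temsirolimus-alone run-in preceded daily oral HCQ (200, 400, 800, 1200 mg), split ≥6 h apart above 200 mg. Cycles lasted 4 wk. The DLT window was the first 6 wk, later 5 wk. Toxicity-evaluable patients took ≥1 HCQ dose. Blood counts were weekly, then every 2 wk.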

[2] = HCQ whole blood population pharmacokinetics; format: in vivo, human
[3] = Total, all HCQ doses + TEM 25 mg weekly, N=39
[4] = daily HCQ 200 mg + TEM 25 mg weekly, N=11
[5] = daily HCQ 400 mg + TEM 25 mg weekly, N=3
[6] = daily HCQ 800 mg + TEM 25 mg weekly, N=9
[7] = daily HCQ 1200 mg + TEM 25 mg weekly, N=16
[8] = population PK, 1000 bootstrap runs
[9] = population PK, whole blood, 34 patients, oral HCQ

CCN(CCO)CCCC(C)Nc1ccnc2cc(Cl)ccc12 (stereo not shown) [HCQ, hydroxychloroquine]
Anal fissure G1–2, % [1, 3]: 5%
Anal fissure G1–2, patients [1, 3]: 2
Anemia G1–2, patients [1, 3]: 4
Anemia G3–4, patients [1, 3]: 4
Anorexia G1–2, % [1, 3]: 41%
Anorexia G1–2, patients [1, 3]: 16
Anorexia G3–4, % [1, 3]: 8%
Anorexia G3–4, patients [1, 3]: 3
Constipation G1–2, % [1, 3]: 13%
Constipation G1–2, patients [1, 3]: 5
Diarrhea G1–2, patients [1, 3]: 7
Dizziness G1–2, % [1, 3]: 5%
Dizziness G1–2, patients [1, 3]: 2
Dysguesia G1–2, patients [1, 3]: 2
Dysguesia G3–4, patients [1, 3]: 1
Elevated creatinine G1–2, patients [1, 3]: 2
Elevated creatinine G3–4, patients [1, 3]: 1
Fatigue G1–2, patients [1, 3]: 19
Fatigue G3–4, patients [1, 3]: 3
Lymphopenia G1–2, % [1, 3]: 31%
Lymphopenia G3–4, % [1, 3]: 3%
Lymphopenia G3–4, patients [1, 3]: 1
Nausea G1–2, patients [1, 3]: 13
Nausea G3–4, % [1, 3]: 15%
Nausea G3–4, patients [1, 3]: 6
Neutropenia G1–2, % [1, 3]: 3%
Neutropenia G1–2, patients [1, 3]: 1
Poor wound healing G1–2, patients [1, 3]: 2
Rash G1–2, patients [1, 3]: 15
Stomatitis G1–2, patients [1, 3]: 16
Thrombocytopenia G1–2, % [1, 3]: 21%
Thrombocytopenia G1–2, patients [1, 3]: 8
Thrombocytopenia G3–4, % [1, 3]: 3%
Thrombocytopenia G3–4, patients [1, 3]: 1
Vitiligo G1–2, % [1, 3]: 5%
Vitiligo G1–2, patients [1, 3]: 2
Weight loss G1–2, % [1, 3]: 18%
Weight loss G1–2, patients [1, 3]: 7
Anemia G1–2, % [1, 4]: 9%
Anemia G1–2, patients [1, 4]: 1
Anemia G3–4, % [1, 4]: 9%
Anemia G3–4, patients [1, 4]: 1
Anorexia G1–2, % [1, 4]: 36%
Anorexia G1–2, patients [1, 4]: 4
Diarrhea G1–2, patients [1, 4]: 3
Fatigue G1–2, patients [1, 4]: 5
Lymphopenia G1–2, % [1, 4]: 45%
Lymphopenia G1–2, patients [1, 4]: 5
Nausea G1–2, patients [1, 4]: 4
Nausea G3–4, patients [1, 4]: 1
Neutropenia G1–2, patients [1, 4]: 1
Rash G1–2, patients [1, 4]: 3
Stomatitis G1–2, patients [1, 4]: 4
Thrombocytopenia G1–2, % [1, 4]: 36%
Thrombocytopenia G1–2, patients [1, 4]: 4
Thrombocytopenia G3–4, % [1, 4]: 9%
Thrombocytopenia G3–4, patients [1, 4]: 1
Weight loss G1–2, % [1, 4]: 18%
Weight loss G1–2, patients [1, 4]: 2
Anemia G1–2, % [1, 5]: 33%
Anemia G1–2, patients [1, 5]: 1
Anemia G3–4, % [1, 5]: 33%
Anemia G3–4, patients [1, 5]: 1
Anorexia G1–2, % [1, 5]: 33%
Anorexia G1–2, patients [1, 5]: 1
Diarrhea G1–2, % [1, 5]: 33%
Diarrhea G1–2, patients [1, 5]: 1
Fatigue G1–2, % [1, 5]: 67%
Fatigue G1–2, patients [1, 5]: 2
Lymphopenia G1–2, % [1, 5]: 33%
Lymphopenia G1–2, patients [1, 5]: 1
Rash G1–2, patients [1, 5]: 1
Stomatitis G1–2, patients [1, 5]: 1
Weight loss G1–2, % [1, 5]: 67%
Weight loss G1–2, patients [1, 5]: 2
Anal fissure G1–2, % [1, 6]: 11%
Anal fissure G1–2, patients [1, 6]: 1
Anemia G1–2, % [1, 6]: 22%
Anemia G1–2, patients [1, 6]: 2
Anemia G3–4, patients [1, 6]: 1
Anorexia G1–2, % [1, 6]: 56%
Anorexia G1–2, patients [1, 6]: 5
Anorexia G3–4, % [1, 6]: 11%
Anorexia G3–4, patients [1, 6]: 1
Constipation G1–2, % [1, 6]: 11%
Constipation G1–2, patients [1, 6]: 1
Diarrhea G1–2, % [1, 6]: 11%
Diarrhea G1–2, patients [1, 6]: 1
Fatigue G1–2, patients [1, 6]: 2
Fatigue G3–4, patients [1, 6]: 2
Lymphopenia G1–2, % [1, 6]: 33%
Lymphopenia G1–2, patients [1, 6]: 3
Nausea G1–2, patients [1, 6]: 4
Nausea G3–4, patients [1, 6]: 1
Rash G1–2, patients [1, 6]: 2
Stomatitis G1–2, patients [1, 6]: 4
Thrombocytopenia G1–2, % [1, 6]: 22%
Thrombocytopenia G1–2, patients [1, 6]: 2
Weight loss G1–2, patients [1, 6]: 1
Anal fissure G1–2, % [1, 7]: 6%
Anal fissure G1–2, patients [1, 7]: 1
Anemia G3–4, % [1, 7]: 6%
Anemia G3–4, patients [1, 7]: 1
Anorexia G1–2, % [1, 7]: 38%
Anorexia G1–2, patients [1, 7]: 6
Anorexia G3–4, % [1, 7]: 13%
Anorexia G3–4, patients [1, 7]: 2
Constipation G1–2, patients [1, 7]: 4
Diarrhea G1–2, % [1, 7]: 13%
Diarrhea G1–2, patients [1, 7]: 2
Dizziness G1–2, % [1, 7]: 13%
Dizziness G1–2, patients [1, 7]: 2
Dysguesia G1–2, patients [1, 7]: 2
Dysguesia G3–4, patients [1, 7]: 1
Elevated creatinine G1–2, patients [1, 7]: 2
Elevated creatinine G3–4, patients [1, 7]: 1
Fatigue G1–2, patients [1, 7]: 10
Fatigue G3–4, patients [1, 7]: 1
Lymphopenia G1–2, % [1, 7]: 38%
Lymphopenia G1–2, patients [1, 7]: 6
Lymphopenia G3–4, % [1, 7]: 6%
Lymphopenia G3–4, patients [1, 7]: 1
Nausea G1–2, patients [1, 7]: 5
Nausea G3–4, % [1, 7]: 25%
Nausea G3–4, patients [1, 7]: 4
Poor wound healing G1–2, patients [1, 7]: 2
Rash G1–2, patients [1, 7]: 9
Stomatitis G1–2, patients [1, 7]: 7
Thrombocytopenia G1–2, % [1, 7]: 13%
Thrombocytopenia G1–2, patients [1, 7]: 2
Vitiligo G1–2, patients [1, 7]: 2
Weight loss G1–2, % [1, 7]: 13%
Weight loss G1–2, patients [1, 7]: 2
Grade 3 pulmonary tumor abscess ([1]; head and neck cancer patient with history of aspiration, cycle 3): One patient
Recommended phase II dose of HCQ ([1]; in combination with TEM 25 mg weekly): 600 mg twice daily
Maximum tolerated dose (MTD) of HCQ ([1]; in combination with TEM 25 mg weekly, up to 1200 mg/d): not reached; also recorded: not defined
Grade 4 cholangitis and sepsis during tumor regression ([1]; melanoma patient with large gall bladder metastases, cohort not stated): One patient
Vd/F ([2]; human, whole blood, po): 865 L
Cl/F, apparent oral clearance, bootstrap estimate [2, 8]: 15.953 L/h
Ka, absorption rate constant, bootstrap estimate [2, 8]: 0.758 h
Q, intercompartmental clearance, bootstrap estimate [2, 8]: 26.421 L/h
Tlag, absorption lag time, bootstrap estimate [2, 8]: 0.564 h
V2/F, apparent peripheral volume of distribution, bootstrap estimate [2, 8]: 3285.0246 L
V/F, apparent central volume of distribution, bootstrap estimate [2, 8]: 496.0499 L
Cl/F, apparent oral clearance, model estimate [2, 9]: 17.517 L/h
Ka, absorption rate constant, model estimate [2, 9]: 0.649 h
Q, intercompartmental clearance, model estimate [2, 9]: 26.067 L/h
Tlag, absorption lag time, model estimate [2, 9]: 0.399 h
V2/F, apparent peripheral volume of distribution, model estimate [2, 9]: 3236.73 L
Time to steady-state of HCQ blood concentrations, average ([2]; simulated from final PK model for individual patients): 350 h and 360 h
Blood HCQ AUC, Cmax, Cmin and Cavg relationship to dose ([2]; simulated steady-state, 200–1200 mg/d): proportional to daily HCQ dose
